Source: PubChem (Broad Institute)
SR-BI uptake up: activators of SR-BI mediated DiI-HDL uptake, primary screen, ldlA[mSR-BI] CHO cells, DiI fluorescence. 3 h; 100 = double the neutral-control signal. activation, % at 12.5 µM. 320,000 tested, 0.096% active. AID 504775, 2011;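 active means mean replicate activation of at least 60% and every replicate at or above 60%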;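 further: 0% = median plate neutral-control signal and 100% = twice that signal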
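Test system: SR-BI-overexpressing, LDLR-lacking CHO cells. Measured by: DiI fluorescence, bottom read. Medium: Ham's F12 with 0.5% BSA, HEPES 25 mM, pH 7.4. Timing: 3 h uptake period with compound, 37 °C.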
dFosB act-1: activators of delta FosB homodimer, primary screen, biochemical, fluorescence polarization, TAMRA-CDK5 oligo, single point | activation, % at 25 µM | purified delta FosB; percent of positive-control signal above neutral wells | 340,000 tested, 0.99% active | Protein FosB (Mus musculus), P13346;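 active means mean activation above about 17%, with every replicate also reaching it, limit read from the data, passing the limit was not always enough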
SR-BI DiI inh: inhibitors of SR-BI mediated HDL lipid uptake, primary screen, ldlA[mSR-BI] cells, fluorescence, single point. Scavenger receptor class B member 1 (Mus musculus), Q61009. ldlA[mSR-BI] CHO cells, DiI-HDL uptake fluorescence, 3 h. inhibition, % at 12.5 µM. 320,000 tested, 0.96% active. AID 488896, 2010;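 active means mean replicate inhibition of at least 70% and a set share of replicates each scoring 70 or more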;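 further: 0% = median of neutral control wells and 100% = median of positive control wells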
CDK5 inh: inhibitors of human CDK5/p35 kinase, primary screen, biochemical, single concentration; Cyclin-dependent kinase 5 (Homo sapiens) + Cyclin-dependent kinase 5 activator 1 (Homo …; inhibition, % at 10 µM; 330,000 tested, 0.01% active; Recombinant CDK5/p35, ADP-Glo luminescence, 60 min;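 active means highest replicate inhibition of at least 50% and at least 75% of replicates reaching 50%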;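 further: plate controls were DMSO neutral control for no effect and GW8510 at 10 µM for full effect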
Target sequence (Q00535 whole entry, looked up): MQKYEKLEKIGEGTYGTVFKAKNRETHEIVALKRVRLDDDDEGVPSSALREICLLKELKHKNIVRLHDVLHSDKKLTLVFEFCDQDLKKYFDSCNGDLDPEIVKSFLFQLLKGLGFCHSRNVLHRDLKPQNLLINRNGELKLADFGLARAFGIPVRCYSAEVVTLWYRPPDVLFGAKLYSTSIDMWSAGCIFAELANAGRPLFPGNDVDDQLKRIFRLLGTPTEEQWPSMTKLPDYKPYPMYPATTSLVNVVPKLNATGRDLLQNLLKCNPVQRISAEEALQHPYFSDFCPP
Target sequence (Q15078 whole entry, looked up): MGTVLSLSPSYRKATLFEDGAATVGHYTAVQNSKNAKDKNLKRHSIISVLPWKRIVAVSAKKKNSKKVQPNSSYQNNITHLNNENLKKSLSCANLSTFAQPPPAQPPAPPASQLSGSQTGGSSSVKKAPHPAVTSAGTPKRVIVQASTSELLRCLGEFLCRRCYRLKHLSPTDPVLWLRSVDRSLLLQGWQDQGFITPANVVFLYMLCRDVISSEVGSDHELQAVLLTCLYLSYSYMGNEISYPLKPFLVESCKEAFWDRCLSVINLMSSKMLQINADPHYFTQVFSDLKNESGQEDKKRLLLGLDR
dFosB act-2: activators of mouse delta FosB DNA binding, confirmation, biochemical, fluorescence polarization, TAMRA-CDK5 oligo, cherry-picked samples. shares compounds with dFosB act-1. purified delta FosB; normalised: neutral wells 0, positive control 100. activation, % at 24.9 µM. 2,400 tested, under 10 active;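 active means highest replicate activation at or above 34% and every replicate reaching that threshold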;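 further: higher polarization means more probe DNA bound by delta FosB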
Starred values were filed as active, the others as inactive. Compounds with a hit are over-represented: about 2% of the library has one in this group of screens.

Results for COc1ccccc1NC(=O)CCNC(=O)Cn1ccc2ccccc2c1=O ?
SR-BI uptake up: 0.1; dFosB act-1: 4.1; SR-BI DiI inh: -0.1; CDK5 inh: -0.5

How did Cc1ccc(C(C)C)c(OCC(=O)Nc2sc3c(c2C#N)CC(C)(C)NC3(C)C)c1 do in these assays?
dFosB act-1: 1.4; CDK5 inh: 3.0

How did C#CCOCCOCCOCCNc1nc(N2CCN(C(=O)[C@H](CCCCN)n3cc(CN)nn3)CC2)nc(N2CCN(C(=O)[C@H](CCCCN)n3cc([C@@H](N)[C@H](C)CC)nn3)CC2)n1 do in these assays?
SR-BI uptake up: 14.3; dFosB act-1: 42.8*; SR-BI DiI inh: -14.3; CDK5 inh: -0.9; dFosB act-2: -0.7

Results for O=C(NNC(=O)c1ccc(Br)s1)c1cccc(Cl)c1 ?
SR-BI uptake up: -1.5; dFosB act-1: 7.6; SR-BI DiI inh: 1.5; CDK5 inh: -0.6

How did Cc1[nH]nc2nc(SCC(=O)NCCC3=CCCCC3)n(-c3ccc(Br)cc3)c(=N)c12 do in these assays?
SR-BI uptake up: -13.0; dFosB act-1: 65.9*; SR-BI DiI inh: 13.0; CDK5 inh: 0.5; dFosB act-2: 8.1

How did Cc1cc(C)c2sc(N(CCN(C)C)C(=O)c3ccc4ccccc4c3)nc2c1 do in these assays?
SR-BI uptake up: -27.9; dFosB act-1: 38.9*; SR-BI DiI inh: 27.9; dFosB act-2: 5.8

Results for O=C(C[C@H]1C/C=C\CC[C@H](Cc2ccc(F)cc2)C(=O)O[C@H](c2ccccc2)CNC1=O)N[C@H](CO)Cc1ccccc1 ?
SR-BI uptake up: 0.7; dFosB act-1: 48.0*; SR-BI DiI inh: -0.7; CDK5 inh: -2.0; dFosB act-2: 0.3

What do the screens show for `O=C(COC(=O)c1c2c(nc3ccccc13)/C(=C/c1cccc([N+](=O)[O-])c1)CCC2)NC1CCS(=O)(=O)C1` (stereo not drawn)?
SR-BI uptake up: -18.4; dFosB act-1: -3.1; SR-BI DiI inh: 18.4; CDK5 inh: 0.2

How did C=CCNC(=O)C1CC(=O)N(c2ccc(OCC(=O)Nc3ccc(Cl)c(C(F)(F)F)c3)cc2)C1 (stereo not drawn) do in these assays?
SR-BI uptake up: -46.2; dFosB act-1: 27.0*; SR-BI DiI inh: 46.2; CDK5 inh: -1.2; dFosB act-2: -0.4

How did COc1ccc(CN(C)CC(O)COc2ccc(-c3ccccc3)cc2)cc1OC (stereo not drawn) do in these assays?
SR-BI uptake up: -24.0; dFosB act-1: 19.3*; SR-BI DiI inh: 24.0; CDK5 inh: -0.3; dFosB act-2: -7.7

What do the screens show for `CN1C[C@@H]2[C@@H]3C(=O)N(Cc4ccccc4)C(=O)[C@@H]3[C@](Cc3ccccc3)(C1=O)N2C(=O)c1ccc(C(F)(F)F)cc1`?
SR-BI uptake up: 8.7; dFosB act-1: -7.5; SR-BI DiI inh: -8.7; CDK5 inh: -0.9

How did CN(C)CCCN(C(=O)c1ccc(Cl)s1)c1nc2cc3c(cc2s1)OCO3 do in these assays?
SR-BI uptake up: -7.0; dFosB act-1: 18.0*; SR-BI DiI inh: 7.0; CDK5 inh: -2.2; dFosB act-2: 3.5

What do the screens show for `COc1cccc(NC(=O)c2cnc(SCC(=O)NCc3ccc4c(c3)OCO4)n(C)c2=O)c1`?
SR-BI uptake up: -39.3; dFosB act-1: -7.5; SR-BI DiI inh: 39.3; CDK5 inh: 0.5

How did CC(=O)c1cn(CCOc2ccc(F)cc2)c2ccccc12 do in these assays?
SR-BI uptake up: -2.8; dFosB act-1: -4.1; SR-BI DiI inh: 2.8; CDK5 inh: -1.7

What do the screens show for `Cc1ccc2nc(-c3ccc(SCC(=O)Nc4nc(C)cs4)nc3)[nH]c2c1`?
SR-BI uptake up: -15.1; dFosB act-1: 33.0*; SR-BI DiI inh: 15.1; CDK5 inh: -0.9; dFosB act-2: 4.7

How did COC(=O)C1CCN(C(=O)COC(=O)CSc2ccc(C(N)=O)cc2[N+](=O)[O-])CC1 do in these assays?
SR-BI uptake up: 6.4; dFosB act-1: -5.1; SR-BI DiI inh: -6.4; CDK5 inh: 2.4

Results for CCOC(=O)c1sc(-c2ccccc2)cc1N ?
SR-BI uptake up: 3.0; dFosB act-1: 1.0; SR-BI DiI inh: -3.0; CDK5 inh: -0.2

Results for Cc1cccc(NC(=O)C2(C)CC3c4ccccc4C2c2ccccc23)c1 (stereo not drawn) ?
SR-BI uptake up: -0.7; dFosB act-1: 29.2*; SR-BI DiI inh: 0.7; CDK5 inh: -1.5; dFosB act-2: 4.8

How did COc1cc2c(cc1OC)CN(C(=O)CN1CCN(S(=O)(=O)c3ccc(C)c(C)c3)CC1)CC2 do in these assays?
SR-BI uptake up: -2.6; dFosB act-1: -15.1; SR-BI DiI inh: 2.6; CDK5 inh: 2.0

How did O=C(Nc1ccc(Cl)c(Cl)c1)c1ccc(Cn2c(=O)[nH]c3ccsc3c2=O)cc1 do in these assays?
SR-BI uptake up: -20.6; dFosB act-1: 21.6*; SR-BI DiI inh: 20.6; CDK5 inh: 1.1; dFosB act-2: 1.6

What do the screens show for `COc1ccc(C)cc1NC(=O)C1CCCN(S(=O)(=O)c2cccnc2)C1` (stereo not drawn)?
SR-BI uptake up: -39.3; dFosB act-1: -4.9; SR-BI DiI inh: 39.3; CDK5 inh: 0.7

How did Cn1c(SCC(=O)Nc2ccc(Br)cn2)nnc1C1CC1 do in these assays?
SR-BI uptake up: 16.5; dFosB act-1: 1.1; SR-BI DiI inh: -16.5; CDK5 inh: 1.7

What do the screens show for `CCCn1nc(C(=O)Nc2cc(S(=O)(=O)Nc3ccc(OC)cc3)ccc2O)c2ccccc2c1=O`?
SR-BI uptake up: 2.2; dFosB act-1: 20.8*; SR-BI DiI inh: -2.2; CDK5 inh: 0.6; dFosB act-2: 1.7

What do the screens show for `O=C(COc1ccccc1[N+](=O)[O-])Nc1ccc(NC(=O)c2cc3ccccc3o2)cc1`?
SR-BI uptake up: -42.5; dFosB act-1: 54.1*; SR-BI DiI inh: 42.5; CDK5 inh: -1.5; dFosB act-2: 2.9

How did Cc1ccc2sc(N(CCN(C)C)C(=O)c3ccc4ccccc4c3)nc2c1C do in these assays?
SR-BI uptake up: -52.7; dFosB act-1: 39.3*; SR-BI DiI inh: 52.6; dFosB act-2: 1.6

How did Cc1ccc(NC(=O)C2C3C=CC(O3)C2C(=O)O)c(C)c1 (stereo not drawn) do in these assays?
SR-BI uptake up: 24.1; dFosB act-1: 3.2; SR-BI DiI inh: -24.1; CDK5 inh: 1.4

How did Cc1c(C(=O)Nc2ccc(-c3nnc4n3CCCCC4)cc2)oc2c1ccc1ccccc12 do in these assays?
SR-BI uptake up: -49.2; dFosB act-1: 32.2*; SR-BI DiI inh: 49.2; CDK5 inh: -0.2; dFosB act-2: 3.6

Results for COc1ccc(-c2cc(C(=O)Nc3cccnc3Cl)no2)cc1OC ?
dFosB act-1: -0.5; CDK5 inh: -0.5

Results for Cc1ccc(S(=O)(=O)c2nc(Nc3ccccc3C#N)sc2Cl)cc1 ?
SR-BI uptake up: -18.3; dFosB act-1: -5.4; SR-BI DiI inh: 18.3; CDK5 inh: -1.2
